A short description of data set [1]: Drug metabolism in dog hepatocytes assessed as [3H]-3-(3,5-dimethyl-4-(6-(5-phenyl-1,3,4-oxadiazol-2-yl)-1H-benzo[d]imidazol-2-yl)phenyl)-2,2-dimethylpropanoic acid formation at 12.5 uM after 18 hrs. Type of data set: ADME, cell-based, Canis lupus familiaris, Hepatocyte. In short, it runs like this:
(§1)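 [3H]-labelled compound (12.5 µM) was incubated for 18 h with rat, dog, monkey or human hepatocytes, and metabolites were profiled.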

Data set [2] is described as follows: Permeability across apical to basolateral side in human Caco2 cells. Type of data set: ADME, cell-based. The conditions noted are these: Caco-2, read-out: permeability. In short, it runs like this:
(§2)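 Caco-2 monolayer permeability was measured in the A-B and B-A directions, and the efflux ratio was taken as B-A/A-B.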

The nature of data set [3]: Drug metabolism in rat hepatocytes assessed as [3H]-(2S,3S,4S,5R,6S)-3,4,5-trihydroxy-6-(3-(4-(6-(5-(4-methoxyphenyl)-1,3,4-oxadiazol-2-yl)-1H-benzo[d]imidazol-2-yl)-3,5-dimethylphenyl)-2,2-dimethylpropanoyloxy)tetrahydro-2H-pyran-2-carboxylic acid formation at 12.5 uM after 18 hrs. Type of data set: ADME, cell-based, Hepatocyte. In a few lines:
as §1

The nature of data set [4]: Drug metabolism in human hepatocytes assessed as [3H]-(2S,3S,4S,5R,6S)-3,4,5-trihydroxy-6-(3-(4-(6-(5-(4-methoxyphenyl)-1,3,4-oxadiazol-2-yl)-1H-benzo[d]imidazol-2-yl)-3,5-dimethylphenyl)-2,2-dimethylpropanoyloxy)tetrahydro-2H-pyran-2-carboxylic acid formation at 12.5 uM after 18 hrs. It counts as ADME, cell-based, Hepatocyte. In short, it runs like this: as §1
Data set [5] in a line: Drug metabolism in monkey hepatocytes assessed as [3H]-(2S,3S,4S,5R,6S)-3,4,5-trihydroxy-6-(3-(4-(6-(5-(4-methoxyphenyl)-1,3,4-oxadiazol-2-yl)-1H-benzo[d]imidazol-2-yl)-3,5-dimethylphenyl)-2,2-dimethylpropanoyloxy)tetrahydro-2H-pyran-2-carboxylic acid formation at 12.5 uM after 18 hrs. It counts as ADME, cell-based, Macaca mulatta, Hepatocyte. The note with it: rhesus monkey. In short, it runs like this: as §1

The subject of data set [6] is Salmonella typhimurium. The experiment in a line: Genotoxicity in histidine depleted Salmonella typhimurium TA98 assessed as increase in reverting mutations up to 1000 ug in absence of S9 metabolic activation by Ames test. It counts as toxicity. The conditions noted are these: salmonella enterica subsp. enterica serovar typhimurium.
Data set [7] has as its system Salmonella typhimurium. The experiment in a line: Genotoxicity in histidine depleted Salmonella typhimurium TA100 assessed as increase in reverting mutations up to 1000 ug in absence of S9 metabolic activation by Ames test. Type of data set: toxicity. The note with it: salmonella enterica subsp. enterica serovar typhimurium.
Data set [8] can be described thus: AUC (0 to 8 hrs) in Sprague-Dawley rat at 1mg/kg, iv by LC/MS/MS analysis. Type of data set: ADME, organism-based. Details: time < 8 hr, dose 1 mg/kg, route intravenous. The note with it: in vivo. In short, it runs like this: (§3)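 Male Sprague-Dawley rats, 200-300 g, dosed iv (n = 2) or po (n = 3) as solutions in NMP/PG or PEG400/ETPGS vehicles. Blood was taken from a jugular vein catheter at 0.083 (iv only), 0.25, 0.5, 1, 2, 4, 6 and 8 h into EDTA tubes, and plasma was analysed by LC-MS/MS. Values are means ± SD.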

Data set [9] is described as follows: Volume of distribution at steady state in Sprague-Dawley rat at 1 mg/kg, iv by LC/MS/MS analysis. Type of data set: ADME, organism-based. The conditions noted are these: in vivo, read-out: Vdss. In a few lines: as §3
Data set [10] concerns Salmonella typhimurium. The data set is described as follows: Genotoxicity in histidine depleted Salmonella typhimurium TA98 assessed as increase in reverting mutations up to 1000 ug in presence of S9 metabolic activation by Ames test. It counts as toxicity. The conditions noted are these: salmonella enterica subsp. enterica serovar typhimurium.
Data set [11] can be described thus: Clearance in Sprague-Dawley rat at 1 mg/kg, iv by LC/MS/MS analysis. The note with it: in vivo. It counts as ADME, organism-based. In short, it runs like this:
as §3

For data set [12], the target named is T1, Diacylglycerol O-acyltransferase 1 (Mus musculus, UniProt Q9Z2A7).
T1 sequence (Q9Z2A7 whole entry): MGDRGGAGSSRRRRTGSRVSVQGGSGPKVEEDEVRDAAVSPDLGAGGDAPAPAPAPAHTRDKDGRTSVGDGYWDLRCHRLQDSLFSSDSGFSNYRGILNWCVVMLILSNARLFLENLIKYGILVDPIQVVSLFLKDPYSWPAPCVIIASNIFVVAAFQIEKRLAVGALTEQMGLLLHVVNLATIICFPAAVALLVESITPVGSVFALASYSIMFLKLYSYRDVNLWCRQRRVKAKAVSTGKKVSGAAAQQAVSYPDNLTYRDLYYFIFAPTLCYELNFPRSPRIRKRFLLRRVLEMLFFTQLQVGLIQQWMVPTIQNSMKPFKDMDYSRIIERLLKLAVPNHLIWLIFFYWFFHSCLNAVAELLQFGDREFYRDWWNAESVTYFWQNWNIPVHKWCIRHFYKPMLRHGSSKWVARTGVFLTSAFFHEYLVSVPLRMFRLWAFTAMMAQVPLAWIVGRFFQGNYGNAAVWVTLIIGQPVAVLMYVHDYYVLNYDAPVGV
The data set is described as follows: Inhibition of DGTA1 in mouse C2C12 cells assessed as inhibition of triglyceride formation after 2 hrs by LC/MS/MS analysis. Type of data set: cell-based. In short, it runs like this: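 C2C12 cells were seeded in DMEM with 5 mM glucose and 10% FBS for 18 h at 37 °C. Medium was then replaced with DMEM, 5 mM glucose and 250 µM oleate-BSA plus inhibitor (0.5% DMSO final) for 2 h at 37 °C. Cells were extracted with butanol containing tripalmitolein internal standard and triglyceride was read by LC-MS/MS. An 11-point, 3-fold dose response was run in quadruplicate.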

Data set [13] is described as follows: Oral bioavailability in Sprague-Dawley rat at 3 mg/kg by LC/MS/MS analysis. Type of data set: ADME, organism-based. The note with it: in vivo. In short, it runs like this:
as §3

Data set [14] can be described thus: Permeability across basolateral to apical side in human Caco2 cells. The note with it: Caco-2, read-out: permeability. It counts as ADME, cell-based. In short, it runs like this: as §2
Data set [15] in a line: Drug metabolism in dog hepatocytes assessed as [3H]-(2S,3S,4S,5R,6S)-3,4,5-trihydroxy-6-(3-(4-(6-(5-(4-methoxyphenyl)-1,3,4-oxadiazol-2-yl)-1H-benzo[d]imidazol-2-yl)-3,5-dimethylphenyl)-2,2-dimethylpropanoyloxy)tetrahydro-2H-pyran-2-carboxylic acid formation at 12.5 uM after 18 hrs. Type of data set: ADME, cell-based, Canis lupus familiaris, Hepatocyte. In short, it runs like this: as §1

For data set [16], the system named is Homo sapiens. The data set is described as follows: Toxicity in human assessed as nausea at 150 mg, po as single oral dose. It counts as organism-based. The conditions noted are these: in vivo.
Data set [17] deals with Homo sapiens. The data set is described as follows: Toxicity in human assessed as diarrhea at 150 mg, po as single oral dose. The conditions noted are these: in vivo. It counts as organism-based.
A short description of data set [18]: Drug metabolism in monkey hepatocytes assessed as [3H]-3-(3,5-dimethyl-4-(6-(5-phenyl-1,3,4-oxadiazol-2-yl)-1H-benzo[d]imidazol-2-yl)phenyl)-2,2-dimethylpropanoic acid formation at 12.5 uM after 18 hrs. It counts as ADME, cell-based, Macaca mulatta, Hepatocyte. The conditions noted are these: rhesus monkey. In short, it runs like this: as §1
Data set [19] can be described thus: Cmax in Sprague-Dawley rat at 3 mg/kg, po by LC/MS/MS analysis. Details: dose 3 mg/kg, route oral. The conditions noted are these: in vivo. Type of data set: ADME, organism-based. In short, it runs like this:
as §3

Data set [20] is described as follows: AUC (0 to 8 hrs) in Sprague-Dawley rat at 3 mg/kg, po by LC/MS/MS analysis. It counts as ADME, organism-based. Further details: dose 3 mg/kg, time < 8 hr, route oral. The note with it: in vivo. In a few lines:
as §3

Data set [21] can be described thus: Tmax in Sprague-Dawley rat 3 mg/kg, po by LC/MS/MS analysis. Type of data set: ADME, organism-based. The conditions noted are these: in vivo. In a few lines:
as §3

`COc1ccc(-c2nnc(-c3ccc4nc(-c5c(C)cc(CC(C)(C)C(=O)O)cc5C)[nH]c4c3)o2)cc1`: the Drug metabolism entry in [1], in data set [3], in data set [4], in [5], in [15] and in data set [18] was “Metabolite_Detected” in each case. In addition, the Papp A→B in [2] is 4.2 ×10⁻⁶ cm/s. Moreover, the Activity entry is “Non-Toxic” in the data set on Salmonella typhimurium [6]; “Non-Toxic” in the data set on Salmonella typhimurium [7]; “Non-Toxic” with Salmonella typhimurium [10]; “Toxic” in the data set on Homo sapiens [16]; “Toxic” in the data set on Homo sapiens [17]. The area under the curve AUC(0-t) at 8 h in data set [8] stood at 3.86 µM·h; in data set [20], 10.4 µM·h. Further, in data set [9], the Vd is 0.6 L/kg. The compound also registered a clearance in data set [11] of 9.5 mL/min/kg. The 50% inhibitory concentration (IC50) in data set [12] was 151 nM. In data set [13], the bioavailability was found to be 90%. Moreover, the Papp B→A in data set [14] is 10 ×10⁻⁶ cm/s. Moreover, the maximum concentration (Cmax) in [19] was 3.55 µM. The time of peak concentration (Tmax) in data set [21] was determined as 1.2 h.

Values taken from ChEMBL document CHEMBL4014326, “Discovery of an Orally Bioavailable Benzimidazole Diacylglycerol Acyltransferase 1 (DGAT1) Inhibitor That Suppresses Body Weight Gain in Diet-Induced Obese Dogs and Postprandial Triglycerides in Humans” (J Med Chem, 2017).
